These results are taken from ChEMBL document CHEMBL4837207, “Discovery of pyrrolo[2,3-d]pyrimidine derivatives as potent Axl inhibitors: Design, synthesis and biological evaluation” (Eur J Med Chem, 2021).

Usually IC50 stands for the point on the concentration scale where inhibition reaches its midpoint. High values mean weaker potency in that assay, low ones greater potency in that assay.

Assay [1] addresses Platelet-derived growth factor receptor alpha (Homo sapiens, UniProt P16234). Put plainly: Inhibition of PDGFRalpha (unknown origin) by ELISA. (In an ELISA, binding on a coated surface is turned into a signal by an enzyme label.)
Assay [2] addresses T1, Tyrosine-protein kinase receptor UFO (Mus musculus) (UniProt Q00993).
T1 sequence (whole entry): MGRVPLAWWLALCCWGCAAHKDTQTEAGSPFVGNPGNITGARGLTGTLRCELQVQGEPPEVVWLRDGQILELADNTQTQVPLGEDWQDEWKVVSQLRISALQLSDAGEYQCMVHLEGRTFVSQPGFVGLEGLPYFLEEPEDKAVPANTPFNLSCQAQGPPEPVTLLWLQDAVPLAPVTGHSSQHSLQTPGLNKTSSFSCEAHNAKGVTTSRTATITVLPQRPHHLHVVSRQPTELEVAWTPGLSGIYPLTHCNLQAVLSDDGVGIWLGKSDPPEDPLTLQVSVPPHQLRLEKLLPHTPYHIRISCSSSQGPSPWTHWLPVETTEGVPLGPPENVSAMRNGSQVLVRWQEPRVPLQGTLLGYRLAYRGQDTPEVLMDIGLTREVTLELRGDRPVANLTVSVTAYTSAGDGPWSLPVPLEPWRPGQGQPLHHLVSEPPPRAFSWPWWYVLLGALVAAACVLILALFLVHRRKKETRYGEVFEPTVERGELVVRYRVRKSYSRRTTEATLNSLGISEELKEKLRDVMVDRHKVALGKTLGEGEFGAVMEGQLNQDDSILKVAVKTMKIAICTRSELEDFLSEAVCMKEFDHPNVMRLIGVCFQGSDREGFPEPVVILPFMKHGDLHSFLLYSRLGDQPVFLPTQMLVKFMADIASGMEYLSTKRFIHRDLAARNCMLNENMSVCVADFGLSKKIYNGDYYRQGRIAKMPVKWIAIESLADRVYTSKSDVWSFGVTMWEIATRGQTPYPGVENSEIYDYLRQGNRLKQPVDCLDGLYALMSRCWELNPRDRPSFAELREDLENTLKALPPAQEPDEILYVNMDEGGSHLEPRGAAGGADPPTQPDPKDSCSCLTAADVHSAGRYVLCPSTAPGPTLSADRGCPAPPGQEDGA
Put plainly: Inhibition of AXL in mouse BaF3 cells assessed as reduction in AKT phosphorylation at S473 residue by Western blot analysis. Format: cell-based. The note with it: dose 0.1-10 nM. In short, it runs like this: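 Cells in exponential growth (BaF3 engineered to stably express constitutively active human wild-type TEL-Axl; MKN-45) exposed to the indicated concentrations for 2 h, then lysed in 1× SDS sample buffer. Phosphorylated proteins detected by Western blot.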
(A western blot detects proteins with antibodies after separation by electrophoresis.)

Molecules are shown by their SMILES.

Platelet-derived growth factor receptor alpha, sequence (P16234 whole entry): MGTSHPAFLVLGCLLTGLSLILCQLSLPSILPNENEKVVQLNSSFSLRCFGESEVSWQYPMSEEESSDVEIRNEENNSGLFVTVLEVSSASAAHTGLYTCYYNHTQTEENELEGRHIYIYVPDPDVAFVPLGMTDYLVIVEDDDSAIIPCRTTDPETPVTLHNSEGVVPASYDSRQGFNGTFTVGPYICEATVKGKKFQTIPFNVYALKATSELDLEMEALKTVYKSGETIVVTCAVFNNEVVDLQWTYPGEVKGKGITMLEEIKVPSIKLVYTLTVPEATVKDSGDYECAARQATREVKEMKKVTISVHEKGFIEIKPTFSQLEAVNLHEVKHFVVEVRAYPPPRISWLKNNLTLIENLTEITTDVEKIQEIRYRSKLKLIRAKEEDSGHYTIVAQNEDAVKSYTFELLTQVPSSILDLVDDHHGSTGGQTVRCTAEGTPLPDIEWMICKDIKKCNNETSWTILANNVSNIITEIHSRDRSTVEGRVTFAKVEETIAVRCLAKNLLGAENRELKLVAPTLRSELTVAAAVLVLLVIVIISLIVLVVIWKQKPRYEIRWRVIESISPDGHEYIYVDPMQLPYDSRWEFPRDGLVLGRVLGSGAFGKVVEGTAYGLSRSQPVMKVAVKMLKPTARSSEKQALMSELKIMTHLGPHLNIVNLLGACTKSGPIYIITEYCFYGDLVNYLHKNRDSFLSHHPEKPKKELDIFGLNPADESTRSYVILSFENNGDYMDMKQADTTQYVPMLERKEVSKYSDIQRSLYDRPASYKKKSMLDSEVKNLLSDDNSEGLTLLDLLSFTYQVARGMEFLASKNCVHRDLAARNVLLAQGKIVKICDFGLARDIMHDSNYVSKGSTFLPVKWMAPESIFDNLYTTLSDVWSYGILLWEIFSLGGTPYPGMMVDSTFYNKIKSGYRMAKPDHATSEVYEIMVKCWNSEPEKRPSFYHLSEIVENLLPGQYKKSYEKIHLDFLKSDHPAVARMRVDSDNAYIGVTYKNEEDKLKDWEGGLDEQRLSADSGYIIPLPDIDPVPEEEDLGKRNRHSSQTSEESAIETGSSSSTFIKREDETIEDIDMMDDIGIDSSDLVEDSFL

In turn, `CC(C)n1cc(C(=O)Nc2cc(F)c(-c3c[nH]c4ncnc(N)c34)cc2F)c(=O)c(-c2ccc(F)cc2)c1` showed an IC50 in assay [1] above 1000 nM. The inhibition entry in assay [2] was “Dose-Dependent Effect”.
